Assay outcomes (PubChem)
AHR activator = human AHR activation; AHR-responsive luciferase reporter cells, luminescence; activation, % at 5 µM; hit rate 2.5% among 320,000; AID 2796; in the data active = activation above about 47%
Target sequence (P35869 whole entry, looked up): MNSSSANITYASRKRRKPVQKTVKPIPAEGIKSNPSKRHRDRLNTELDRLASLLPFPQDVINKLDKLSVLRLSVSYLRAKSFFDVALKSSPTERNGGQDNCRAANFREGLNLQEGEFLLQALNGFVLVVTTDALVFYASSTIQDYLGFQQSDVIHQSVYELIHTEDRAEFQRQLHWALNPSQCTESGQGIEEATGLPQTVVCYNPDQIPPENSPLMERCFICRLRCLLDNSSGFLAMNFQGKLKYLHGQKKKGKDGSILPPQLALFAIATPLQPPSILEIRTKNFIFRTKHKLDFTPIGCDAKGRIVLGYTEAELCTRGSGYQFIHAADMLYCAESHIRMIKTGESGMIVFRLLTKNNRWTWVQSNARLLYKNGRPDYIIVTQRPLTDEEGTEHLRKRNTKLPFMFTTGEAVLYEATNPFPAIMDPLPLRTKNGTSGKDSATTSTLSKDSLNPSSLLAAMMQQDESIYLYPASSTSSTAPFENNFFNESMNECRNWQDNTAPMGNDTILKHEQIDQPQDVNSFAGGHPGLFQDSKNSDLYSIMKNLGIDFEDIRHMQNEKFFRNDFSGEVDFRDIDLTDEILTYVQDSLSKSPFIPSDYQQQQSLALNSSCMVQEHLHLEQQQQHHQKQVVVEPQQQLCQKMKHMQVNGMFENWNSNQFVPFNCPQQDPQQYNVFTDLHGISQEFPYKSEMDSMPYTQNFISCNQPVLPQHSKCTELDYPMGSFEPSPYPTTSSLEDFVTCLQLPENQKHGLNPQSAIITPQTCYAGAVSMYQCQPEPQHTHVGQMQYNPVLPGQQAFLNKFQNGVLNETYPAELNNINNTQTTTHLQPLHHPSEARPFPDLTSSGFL
NF-kB expr up = raises NF-kB expression in human neuronal cells. AID 1239. NF-kB reporter expression; hits give high values. fold change at 12.5 µM. hit rate 1.6% among 190,000; in the data active = fold change above about 3.3
STAT1 act = increases IFN-gamma driven STAT1 reporter signal; AID 932; hit rate 2.6% among 200,000; activation (% of control), % at 5.5 µM; NIH 3T3 STAT1-luciferase reporter, luminescence; 100% = IFN-gamma alone, no compound;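 active = activation above the screen-wide mean activation plus 3 SD, cut at about 130% in these data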
APP 5'UTR act = activates APP 5'UTR luciferase reporter. SH-SY5Y APP 5'UTR luciferase reporter, luminescence; zero percent = DMSO vehicle wells. activation, % at 2 µM. hit rate 1% among 190,000. AID 1276;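 active = activation above a set limit, based on mean plus 3 SD of controls, cut at about 140% in these data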
Mdm2 ligase inh = inhibitors of human Mdm2 E3 ubiquitin ligase | Q00987 | cell-based MDM2 ubiquitination luciferase reporter, 2 h; 0 = plate control, 100 = twice control, blank-subtracted | signal enhancement, % at 5 µM | hit rate 0.11% among 210,000;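 active = signal enhancement of 30% or more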;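 also: luminescence tracks abundance of the self-degrading MDM2-luciferase fusion protein; higher signal means inhibition of MDM2 E3 ligase activity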
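Assay system: mammalian cells stably expressing self-ubiquitinating, self-degrading MDM2 E3–luciferase fusion. Quantity: 2000 cells in each well. Medium: DMEM culture medium. Compound dosing: single-point 5 µM. Timing: cell settling 4 h, compound treatment 2 h, both 37 °C. Technique: luciferase luminescence. Read-out basis: percent signal gain over controls, blank-subtracted. Benchmarks: plate controls and plate blanks.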
PERK inh = inhibitors of human PERK kinase; CHO PERK-DD fusion, SEAP luminescence translation reporter; AID 1416; Q9NZJ5; inhibition, % at 5.6 µM; hit rate 0.17% among 220,000;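 active = inhibition above the mean inhibition of all tested compounds plus 3 SD, set separately per screening campaign, cut at about 2.9% in these data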;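 also: PERK kinase domain activated by AP20187 dimerizer at 100 nM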
A number is an active result; . = inactive; / = not tested or not shown. In the library only some 4.5% were active in any assay of this set; here they are far more common.

SMILES	AHR activator	NF-kB expr up	STAT1 act	APP 5'UTR act	Mdm2 ligase inh	PERK inh
Cc1nc(-c2ccncc2)sc1C(=O)Nc1ccc(Br)cc1	62.0	.	.	.	.	.
CCc1cc[n+](C2=C([O-])c3ccccc3C(=O)/C2=N\S(=O)(=O)c2cccs2)cc1	67.5	.	.	.	.	.
O=C(Nc1ccc(-c2noc(-c3ccccc3F)n2)cc1)c1cccs1	.	.	.	.	/	.
Nc1ccc(-c2nc3ccccc3[nH]2)cc1	.	.	.	.	.	.
Cc1cc(C)c2[nH]c(C(=O)Nc3ccc4c(c3)OCO4)cc2c1	.	/	/	/	.	.
CN(c1ccc(C(=O)NCCc2ccccc2)cc1)S(C)(=O)=O	.	.	140.7	.	.	.
Cc1[nH]c2ccccc2c1C1C(c2ccccc2)=NN=C(C(C)C)N1O (stereo unspecified)	.	.	.	.	.	.
COc1cccc(OC)c1C(=O)NC(=S)Nc1ccc2c(c1)OCCO2	.	.	.	.	.	.
COc1ccccc1C(=O)NC(=S)NNC(=O)c1sc2ccccc2c1Cl	.	.	.	.	.	.
CC(C)c1onc(C(=O)N(C)C2CCCCC2)c1[N+](=O)[O-]	.	.	.	.	/	.
c1cncc(CSc2ccc(-c3ccc4c(c3)OCO4)nn2)c1	95	.	.	.	.	.
O=C(N/N=C/c1ccc2c(c1)OCO2)c1cc(-c2ccccc2)nc2ccccc12	51	.	.	.	.	.
CC(C)C(=O)Nc1ccc2nn(-c3ccc(F)cc3)nc2c1	.	/	/	/	/	/
Clc1ccc(-c2nnc3sc(-c4ccc(Br)o4)nn23)cc1	61	.	.	.	.	.
CCC(C(=O)NCCc1ccc(S(N)(=O)=O)cc1)c1ccccc1 (stereo unspecified)	.	/	/	/	/	/
O=C(CSc1ccccn1)N1CCc2ccccc21	.	3.52	132.6	.	.	.
CC(C)(C)OC(=O)N/N=C/c1ccc(Br)cc1	.	4.47	148.9	.	.	.
CCc1ccc(NC(=O)CSc2ccc(-c3ccccn3)nn2)cc1	.	/	/	/	/	/
Cc1cccc(OCC(=O)N/N=C\c2cn(C)c3ccccc23)c1	72.3	.	.	.	.	.
O=C(O)c1ccc(/C=C2\SC(=Nc3ccccc3)N(c3ccccc3)C2=O)cc1	.	.	.	.	.	.
CC1CCCN(C(=S)Nc2ccc(Nc3ccccc3)cc2)C1 (stereo unspecified)	.	.	136	.	.	.
Nc1c(C(=O)N/N=C/c2ccc(Cl)cc2)cnn1-c1ccccc1	.	/	/	/	.	.
Cc1ccccc1NC(=O)NCCCN1CCCC1	.	.	.	.	.	3.5
CC1CCCC(C)N1C(=O)COC(=O)c1cccs1 (stereo unspecified)	.	/	/	/	/	/
O=C1C(c2c(O)[nH]c3ccccc23)=Nc2ccccc21	59.7	/	/	/	/	.
SMILES	AHR activator	NF-kB expr up	STAT1 act	APP 5'UTR act	Mdm2 ligase inh	PERK inh
Cc1cc(C)cc(C(=O)Nc2ccc(N3CCCC3)cc2)c1	.	.	151	146	.	.
O=C1CN(C(=O)CSc2nncs2)c2ccccc2N1	.	.	.	.	.	.
S=c1nc(-c2ccccc2)[nH]c2ccccc12	57	.	.	.	.	.
COc1ccc(NC(=S)Nc2ncccc2C)cc1OC	.	.	130.8	.	.	.
CCCn1c(C)cs/c1=N\C(=S)Nc1ccccc1	48	.	.	.	.	.
COc1cc(C(=O)Nc2nc3ccccc3[nH]2)ccc1OC(F)F	.	/	/	/	.	.
CCc1nnc(NC(=O)CCC(=O)Nc2ccc(OC)cc2OC)s1	.	/	/	/	/	/
COc1ccc(OCCSc2nc(N)cc(N)n2)cc1	.	.	.	.	.	.
Cc1cc(C(=O)OCc2nc3ccccc3s2)c(C)o1	.	.	132	.	.	.
CC(=O)N1CCN(c2ccc(NC(=O)c3ccc([N+](=O)[O-])o3)cc2Cl)CC1	.	/	/	/	/	/
Clc1ccc(-c2nc(-c3cnccn3)no2)cc1	.	/	/	/	.	.
Cc1ccc(NC(=S)NCCc2ccccc2)nc1	.	.	136	.	.	.
Cn1c(NC(=O)/C=C\c2ccccc2)cc(=O)n(C)c1=O	50	.	.	.	.	.
COc1ccc(S(=O)(=O)NCC2CCC(C(=O)NCC(OC)OC)CC2)cc1 (stereo unspecified)	.	.	.	.	.	3.2
COc1cccc(-c2noc(CCCC(=O)N3CCOCC3)n2)c1	.	.	.	.	.	.
O=C(N/C(=C/c1cccs1)C(=O)N1CCOCC1)c1ccccc1	.	.	.	.	.	.
COc1ccc(NC(=O)c2ccc3nccnc3c2)cc1	.	.	131.1	.	/	.
COc1cc2c(cc1NC(=O)Nc1ccccc1)oc1ccccc12	47.9	.	.	.	.	.
CCOC(=O)C(C)On1c(-c2ccccc2)nc2ccc([N+](=O)[O-])cc21 (stereo unspecified)	.	.	132	.	.	.
O=C(NCC(=O)N1CCN(c2ccccc2)CC1)c1cccs1	.	/	/	/	/	/
CCN1CCN(c2ccc(NC(=O)c3ccc([N+](=O)[O-])o3)cc2Cl)CC1	/	.	148.4	.	.	.
CCOc1ccc2nc(NCCNC(=O)Nc3ccccc3)c(C#N)cc2c1	.	.	.	.	.	.
Cc1cc(N)ccc1-n1c(C)ccc1C	109.6	.	.	.	.	.
Cc1cccc(NC(=O)CSCC(=O)N2CCN(C(=O)c3ccco3)CC2)c1	.	/	/	/	/	/
CCc1ccc(NC(=O)C(=O)NCc2ccccn2)cc1	.	.	132.5	.	.	.
SMILES	AHR activator	NF-kB expr up	STAT1 act	APP 5'UTR act	Mdm2 ligase inh	PERK inh
O=C(/C=C/Nc1ccc(Br)cc1F)c1ccccc1	.	.	.	140	.	.
O=C(O)c1ccc(NC(=O)c2ccccc2NC(=O)c2ccccc2Br)cc1	.	/	/	/	/	/
Cc1ccc(NC(=O)c2cc(-c3cccs3)on2)cc1	.	.	130.5	.	.	.
O=C(/C=C/Nc1ccc(F)cc1)c1ccco1	.	5.1	.	146	.	.
CC(=O)Nc1ccc(NC(=O)Oc2ccccc2)cc1	.	.	.	.	.	.
Nc1[nH]nc2nc3ccccc3cc12	.	.	.	.	.	.
COc1ccccc1C(=O)NCC(=O)OC(C)C(=O)N1CCOCC1 (stereo unspecified)	.	/	/	/	/	/
O=C(Nc1nccs1)c1ccc(Br)cc1	.	/	/	/	/	/
CCS/C(N)=N/N=C/c1cc(C)ccc1O	.	13.2	132.5	160.0	.	.
